In ChEMBL document CHEMBL1152630, “Synthesis and evaluation of benzo[b]thiophene derivatives as inhibitors of alkaline phosphatases” (Bioorg Med Chem, 2009):

How the values were obtained:
[1] = molecular target: Intestinal-type alkaline phosphatase (Bos taurus) (UniProt P19111); test: Inhibition of bovine intestinal alkaline phosphatase assessed as residual enzyme activity at 0.1 mM in presence of 1% DMSO at pH 10.4 at 37 degC relative to untreated control
Method in brief: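 Screening in 25 mM piperazine, 25 mM glycylglycine, 5 mM MgCl2, 5 µM ZnCl2, pH 10.4, 37 °C. BIAP (0.1–0.3 µg/mL) preincubated 10 min with 0.1 mM compound (final DMSO 1% v/v), no substrate. Reaction started with 0.05 mM pNPP; read at 420 nm (ε 18.6 cm⁻¹ mM⁻¹). Activity given relative to inhibitor-free control; sample-to-sample error 5%.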

Sus scrofa = species: Sus scrofa; test: Inhibition of porcine kidney tissue non-specific alkaline phosphatase assessed as residual enzyme activity at 0.4 mM in presence of 4% DMSO at pH 10.4 at 37 degC relative to untreated control

Chain of Intestinal-type alkaline phosphatase (Bos taurus) (P19111 20-506 limits assumed): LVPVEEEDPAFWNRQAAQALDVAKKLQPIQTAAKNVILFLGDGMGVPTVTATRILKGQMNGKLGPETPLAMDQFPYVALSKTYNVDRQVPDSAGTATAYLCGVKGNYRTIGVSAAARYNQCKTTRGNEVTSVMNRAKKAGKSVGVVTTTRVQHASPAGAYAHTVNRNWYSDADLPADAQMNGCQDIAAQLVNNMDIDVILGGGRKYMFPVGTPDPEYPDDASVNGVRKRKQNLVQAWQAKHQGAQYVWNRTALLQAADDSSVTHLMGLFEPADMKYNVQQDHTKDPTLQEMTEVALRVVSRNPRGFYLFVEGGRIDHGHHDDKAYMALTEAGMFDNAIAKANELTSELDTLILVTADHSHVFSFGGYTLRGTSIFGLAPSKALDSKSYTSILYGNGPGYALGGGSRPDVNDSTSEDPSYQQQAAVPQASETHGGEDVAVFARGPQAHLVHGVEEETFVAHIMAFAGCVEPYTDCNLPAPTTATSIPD

Structure (SMILES) | Activity [1] [%] | Activity (Sus scrofa) [%]
Clc1cccc(-c2cc3ccccc3s2)c1 | 95 | 96
N#Cc1ccc(Oc2c(-c3ccccc3C#N)sc3ccccc23)cc1 | 82 | 97
O=[N+]([O-])c1ccccc1-c1cc2ccccc2s1 | 121 | 86
Fc1ccc(Oc2csc3ccccc23)cc1 | 104 | 78
N#Cc1ccccc1-c1c(OCC(F)(F)F)sc2ccccc12 | 101 | 87
N#Cc1c(-c2ccc3ccccc3c2)sc2ccccc12 | 18 | 99
c1ccc2c(N3CCCCC3)csc2c1 | 92 | 80
c1ccc(-c2cc3ccccc3s2)nc1 | 119 | 94
O=[N+]([O-])c1cc(Cl)ccc1-c1cc2ccccc2s1 | 107 | 93
Clc1ccc(Oc2csc3ccccc23)cc1 | 107 | 94
Nc1ccccc1-c1cc2ccccc2s1 | 93 | 70
CN1CCN(c2c[s+]([O-])c3ccccc23)CC1 (stereo unspecified) | 102 | 95
COC(=O)C(Cc1c(-c2ccc(C(F)(F)F)cc2)sc2ccccc12)NCc1ccccc1 (stereo unspecified) | 63 | 
O=Cc1c(-c2ccccc2)sc2ccccc12 | 41 | 77
COc1csc2ccccc12 | 90 | 93
N#Cc1sc2ccccc2c1-c1ccc(C(F)(F)F)cc1 | 115 | 
O=Cc1c(-c2ccccc2Cl)sc2ccccc12 | 63 | 97
Ic1cc2ccccc2s1 | 41 | 54
Cc1ccc(-c2cc3ccccc3s2)c(N)c1 | 107 | 93
COc1c(-c2ccccn2)sc2ccccc12 | 99 | 90
N#Cc1ccccc1-c1sc2ccccc2c1C=O | 110 | 79
COc1cc(Oc2csc3ccccc23)cc(OC)c1OC | 129 | 101
COc1ccc(-c2csc3ccccc23)cc1 | 100 | 
COc1ccc(-c2sc3ccccc3c2CN)c(OC)c1OC | 142 | 94
COc1cccc(-c2sc3ccccc3c2C#N)c1 | 97 | 

Structure (SMILES) | Activity [1] [%] | Activity (Sus scrofa) [%]
N#Cc1ccccc1-c1sc2ccccc2c1N1CCOCC1 | 107 | 93
[O-][s+]1cc(Br)c2ccccc21 (stereo unspecified) | 105 | 100
COC(=O)/C(=C\c1c(-c2ccc(C#N)cc2)sc2ccccc12)NCc1ccccc1 | 108 | 
N#Cc1ccccc1-c1sc2ccccc2c1N1CCCCC1 | 99 | 100
NCc1ccc(Oc2csc3ccccc23)cc1 | 105 | 83
COc1ccc(Oc2c(-c3ccccc3C#N)sc3ccccc23)cc1 | 106 | 98
c1ccc(Oc2c(-c3ccccc3)sc3ccccc23)cc1 | 104 | 91
O=Cc1c(-c2cccnc2)sc2ccccc12 | 119 | 93
N#Cc1cc2ccccc2s1 | 103 | 105
O=[N+]([O-])c1ccccc1-c1sc2ccccc2c1-c1ccccc1[N+](=O)[O-] | 108 | 88
COc1ccc(-c2cc3ccccc3s2)c([N+](=O)[O-])c1 | 99 | 96
[O-][s+]1cc(Oc2ccc(F)cc2)c2ccccc21 (stereo unspecified) | 109 | 79
O=Cc1ccc(Oc2csc3ccccc23)cc1 | 9 | 
FC(F)(F)Cc1c(-c2cccnc2)sc2ccccc12 | 122 | 84
COc1ccc(-c2sc3ccccc3c2N2CCCCC2)cc1 | 106 | 91
N#Cc1ccc(Oc2csc3ccccc23)cc1 | 87 | 85
N#Cc1ccccc1-c1sc2ccccc2c1C(=O)c1ccccc1 | 91 | 92
COc1c(-c2ccccc2C)sc2ccccc12 | 73 | 96
COc1c(-c2ccccc2C#N)sc2ccccc12 | 57 | 79
Cc1ccccc1-c1sc2ccccc2c1C#N | 5 | 85
N#Cc1ccc(Oc2c[s+]([O-])c3ccccc23)cc1 (stereo unspecified) | 106 | 67
N#Cc1ccccc1-c1sc2ccccc2c1C#N | 90 | 
N#Cc1c(-c2cccc(Cl)c2)sc2ccccc12 | 115 | 
COc1ccc(Oc2csc3ccccc23)cc1 | 96 | 82
N#Cc1c(-c2ccccn2)sc2ccccc12 | 94 | 

Structure (SMILES) | Activity [1] [%] | Activity (Sus scrofa) [%]
N#Cc1ccccc1-c1sc2ccccc2c1Oc1ccc(Cl)cc1 | 101 | 79
N#Cc1ccccc1-c1sc2ccccc2c1Oc1ccccc1 | 110 | 91
COc1ccccc1C(=O)c1c(-c2ccccc2[N+](=O)[O-])sc2ccccc12 | 92 | 98
O=Cc1c(-c2ccc(Cl)cc2)sc2ccccc12 | 9 | 
COc1c(-c2ccccc2)sc2ccccc12 | 80 | 87
COc1ccc(C(=O)c2csc3ccccc23)cc1 | 40 | 96
COc1ccc(-c2sc3ccccc3c2C=O)cc1 | 37 | 99
COc1ccc(C(=O)c2c(-c3ccc(OC)cc3)sc3ccccc23)cc1 | 70 | 108
CN1CCN(c2csc3ccccc23)CC1 | 107 | 97
COc1c(-c2ccc3ccccc3c2)sc2ccccc12 | 102 | 
COc1ccc(-c2sc3ccccc3c2C(=O)c2ccccc2)c([N+](=O)[O-])c1 | 114 | 97
N#Cc1c(-c2cnc3ccccc3c2)sc2ccccc12 | 95 | 
[O-][s+]1cc(N2CCCCC2)c2ccccc21 (stereo unspecified) | 110 | 101
COc1ccc(-c2sc3ccccc3c2C(=O)c2cc(OC)c(OC)c(OC)c2)c([N+](=O)[O-])c1 | 124 | 92
O=C(c1ccccc1)c1csc2ccccc12 | 43 | 80
c1ccc(-c2sc3ccccc3c2N2CCCCC2)cc1 | 99 | 81
N#Cc1c(-c2cccnc2)sc2ccccc12 | 106 | 
[O-][s+]1cc(Oc2ccccc2)c2ccccc21 (stereo unspecified) | 102 | 104
COc1ccc(-c2sc3ccccc3c2OC)cc1 | 78 | 97
COc1cccc(C(=O)c2c(-c3ccc(OC)cc3[N+](=O)[O-])sc3ccccc23)c1 | 116 | 100
O=Cc1c(-c2ccccc2[N+](=O)[O-])sc2ccccc12 | 116 | 78
COc1ccc(Oc2c[s+]([O-])c3ccccc23)cc1 (stereo unspecified) | 107 | 100
N#Cc1sc2ccccc2c1-c1cccnc1 | 120 | 
N#Cc1ccccc1-c1sc2ccccc2c1Oc1ccc(F)cc1 | 66 | 85
c1ccc2c(N3CCOCC3)csc2c1 | 108 | 99

Structure (SMILES) | Activity [1] [%] | Activity (Sus scrofa) [%]
COc1cccc(C(=O)c2c(-c3ccccc3[N+](=O)[O-])sc3ccccc23)c1 | 98 | 96
O=Cc1c(-c2cnc3ccccc3c2)sc2ccccc12 | 110 | 
[O-][s+]1cc(N2CCOCC2)c2ccccc21 (stereo unspecified) | 97 | 111
COc1ccc(-c2sc3ccccc3c2C(=O)c2cc(OC)c(O)c(OC)c2)c([N+](=O)[O-])c1 | 125 | 95
COc1c(-c2cnc3ccccc3c2)sc2ccccc12 | 64 | 86
COc1cc(-c2sc3ccccc3c2C#N)cc(OC)c1OC | 88 | 91
N#Cc1ccc(-c2sc3ccccc3c2C=O)cc1 | 92 | 105
COc1c(-c2cccnc2)sc2ccccc12 | 112 | 44
NCc1c(-c2cccnc2)sc2ccccc12 | 105 | 111
COc1ccc(C(=O)c2c(-c3ccccc3[N+](=O)[O-])sc3ccccc23)cc1 | 107 | 101
FC(F)c1c(-c2ccccc2)sc2ccccc12 | 94 | 90
COc1ccc(-c2sc3ccccc3c2C#N)cc1 | 94 | 
COC(=O)C(Cc1c(-c2ccc(C#N)cc2)sc2ccccc12)NCc1ccccc1 (stereo unspecified) | 115 | 
Oc1ccccc1N1CCN(c2csc3ccccc23)CC1 | 49 | 109
O=Cc1c(-c2cccc(Cl)c2)sc2ccccc12 | 62 | 95
FC(F)(F)COc1sc2ccccc2c1-c1cccnc1 | 102 | 97
N#Cc1c(-c2ccccc2)sc2ccccc12 | 76 | 
COc1ccc(-c2sc3ccccc3c2Oc2ccccc2)cc1 | 105 | 94
CC(C)(C)c1ccc(Oc2csc3ccccc23)cc1 | 113 | 100
COc1ccc(Oc2c(-c3ccccc3C#N)sc3ccccc23)c(OC)c1OC | 121 | 106
FC(F)(F)COc1cc2ccccc2s1 | 116 | 100
COc1cc(Oc2c[s+]([O-])c3ccccc23)cc(OC)c1OC (stereo unspecified) | 127 | 101
CN(C)c1cccc(-c2sc3ccccc3c2CN)c1 | 134 | 84
O=Cc1csc2ccccc12 | 120 | 85
N#Cc1c(-c2ccc(Cl)cc2)sc2ccccc12 | 69 | 
